# Reference: ChEMBL document CHEMBL1932986, “Synthesis and in vitro antimycobacterial activity of compounds derived from (R)- and (S)-2-amino-1-butanol - The crucial role of the configuration” (Eur J Med Chem, 2012)
# The source made the active and inactive calls. The rule behind the calls is not given here.
# Legend:
# [1] = system: Mycobacterium tuberculosis; experiment: Antimycobacterial activity against Mycobacterium tuberculosis H37Rv after 45 days; type: functional
# Procedure, shortened: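 Canetti proportion method. Compound in DMSO is added to Löwenstein–Jensen egg medium before coagulation (30 min, 85 °C), tested at three levels plus a lower one where needed. Tubes are inoculated with H37Rv at 10⁵ cells/ml and incubated 45 days at 37 °C. Colony counts versus drug-free control give percentage inhibition.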
# [2] = Solubility of the compound in deionized water; type: physicochemical
# Micrococcus luteus [3] = experiment: Antibacterial activity against Micrococcus luteus ATCC 9631 at 50 mg/ml after 24 hrs by agar diffusion test; type: functional
# Procedure, shortened: (§1)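 Agar diffusion: wells in agar filled with […] DMSO solution of compound at various concentrations; diameter of clear zone around application point measured. Bacteria grown 24 h at 37 °C on nutrient agar. Compounds first screened at 50 mg/ml; those active then tested at lower concentrations. Bracketed value = lowest concentration (mg/ml) giving zone >11 mm, reported only if activity retained at ≤1.25 mg/ml.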
# Bacillus cereus = experiment: Antibacterial activity against Bacillus cereus ATCC 11778 at 50 mg/ml after 24 hrs by agar diffusion test; type: functional; conditions: for zone of inhibition at 50000 µg/mL: ATCC 11778, 24 h, read-out: DIZ; procedure, shortened: as §1
# Bacillus subtilis = experiment: Antibacterial activity against Bacillus subtilis ATCC 6633 at 50 mg/ml after 24 hrs by agar diffusion test; type: functional; conditions: for zone of inhibition at 50000 µg/mL: ATCC 6633, 24 h, read-out: DIZ; procedure, shortened: as §1
# Bacillus mycoides = experiment: Antibacterial activity against Bacillus mycoides DSMZ 274 at 50 mg/ml after 24 hrs by agar diffusion test; type: functional; conditions: for zone of inhibition at 50000 µg/mL: DSMZ 274, 24 h, read-out: DIZ; procedure, shortened: as §1
# Micrococcus luteus [4] = experiment: Antibacterial activity against Sarcina lutea ATCC 9341 at 50 mg/ml after 24 hrs by agar diffusion test; type: functional; conditions: for zone of inhibition at 50000 µg/mL: ATCC 9341, 24 h, read-out: DIZ
# Procedure, shortened: (§2)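 Agar diffusion: bacteria grown 24 h at 37 °C on nutrient agar. Wells in the agar are filled with […] of compound solution in DMSO at various concentrations. The diameter of the clear zone around the application point is measured. Bracketed values give the lowest concentration (mg/ml) that produces a zone >11 mm. A first screen is run at 50 mg/ml.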
# Saccharomyces cerevisiae = experiment: Antifungal activity against Saccharomyces cerevisiae ATCC 9763 at 50 mg/ml after 72 hrs by agar diffusion test; type: functional; conditions: for zone of inhibition at 50000 µg/mL: ATCC 9763, 72 h, read-out: DIZ
# Procedure, shortened: (§3)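 Agar diffusion: yeasts grown on yeast peptone dextrose agar and fungi on potato dextrose agar. Wells are filled with […] of compound solution in DMSO at various concentrations, and the clear-zone diameter is measured. Bracketed values give the lowest concentration (mg/ml) that produces a zone >11 mm. A first screen is run at 50 mg/ml.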
# Acinetobacter johnsonii = experiment: Antibacterial activity against Acinetobacter johnsonii ATCC 17909 at 50 mg/ml after 24 hrs by agar diffusion test; type: functional; procedure, shortened: as §1
# Priestia megaterium = experiment: Antibacterial activity against Bacillus megaterium NRRL 1353895 at 50 mg/ml after 24 hrs by agar diffusion test; type: functional; conditions: for zone of inhibition at 50000 µg/mL: NRRL 1353895, 24 h, read-out: DIZ; procedure, shortened: as §1
# Escherichia coli = experiment: Antibacterial activity against Escherichia coli ATCC 8739 at 50 mg/ml after 24 hrs by agar diffusion test; type: functional; procedure, shortened: as §1
# HEK-293T = experiment: Cytotoxicity against human HEK293T cells after 72 hrs by MTT assay; type: cell-based
# Procedure, shortened: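 293T cells in RPMI-1640 with 10% heat-inactivated FCS and 2 mM L-glutamine, 37 °C, 5% CO2. Cells seeded at 3.5 × 10⁵ cells/ml, grown 24 h, then exposed 72 h to DMSO-diluted compounds (final solvent ≤0.5%), ≥8 wells per concentration. MTT added 4 h, formazan dissolved in 5% HCOOH/2-propanol, absorbance read at 580 nm. IC50 obtained by sigmoidal nonlinear regression against untreated control.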
# Staphylococcus aureus = experiment: Antibacterial activity against Staphylococcus aureus NRRL B 313 at 50 mg/ml after 24 hrs by agar diffusion test; type: functional; conditions: for zone of inhibition at 50000 µg/mL: NRRL B 313, 24 h, read-out: DIZ; procedure, shortened: as §2
# [5] = Selectivity index, ratio of IC50 for human HEK293T cells to MIC for Mycobacterium tuberculosis H37Rv; type: functional, HEK-293T
# Candida tropicalis = experiment: Antifungal activity against Candida tropicalis ATCC 20336 at 50 mg/ml after 72 hrs by agar diffusion test; type: functional; conditions: for zone of inhibition at 50000 µg/mL: ATCC 20336, 72 h, read-out: DIZ; procedure, shortened: as §3
# Bacillus = experiment: Antibacterial activity against Bacillus idosus B 241 at 50 mg/ml after 24 hrs by agar diffusion test; type: functional; conditions: for zone of inhibition at 50000 µg/mL: B 241, 24 h, read-out: DIZ; procedure, shortened: as §1
# Penicillium chrysogenum = experiment: Antifungal activity against Penicillium chrysogenum CECT 2802 at 50 mg/ml after 72 hrs by agar diffusion test; type: functional; procedure, shortened: as §3
# [6] = system: Mycobacterium tuberculosis; experiment: Ratio of ethambutol dihydrochloride MIC to compound MIC for Mycobacterium tuberculosis H37Rv; type: functional
Compound,MIC [1] [µM],solubility [2] [µg/mL],diameter of the inhibition zone (DIZ) (Micrococcus luteus [3]),diameter of the inhibition zone (DIZ) (Bacillus cereus),diameter of the inhibition zone (DIZ) (Micrococcus luteus [4]),diameter of the inhibition zone (DIZ) (Saccharomyces cerevisiae),diameter of the inhibition zone (DIZ) (Acinetobacter johnsonii),diameter of the inhibition zone (DIZ) (Escherichia coli),IC50 (HEK-293T) [µM],diameter of the inhibition zone (DIZ) (Staphylococcus aureus),Selectivity Index [5],diameter of the inhibition zone (DIZ) (Bacillus),diameter of the inhibition zone (DIZ) (Penicillium chrysogenum),Ratio [6],diameter of the inhibition zone (DIZ) (Bacillus subtilis),other results
CC[C@@H](CO)NCCN[C@@H](CC)CO.Cl.Cl [ETHAMBUTOL HYDROCHLORIDE],7.22,100000,,,,,,,,,,,,,,
CC[C@H](COC(C)=O)NC(c1ccccc1)(c1ccccc1)c1ccccc1,13.4,< 1000,inactive,inactive,inactive,inactive,inactive,inactive,114,inactive,8.5,inactive,inactive,,,zone of inhibition at 50000 µg/mL (Bacillus subtilis): 13 mm; diameter of the inhibition zone (DIZ) (Bacillus mycoides): inactive; diameter of the inhibition zone (DIZ) (Priestia megaterium): inactive; diameter of the inhibition zone (DIZ) (Candida tropicalis): inactive
CC[C@@H](CO)NC(=O)c1ccccc1C(=O)N[C@@H](CC)CO,> 16.2,,,,,,,,,,,,,2,,
CC(C)=CCC/C(C)=C/CNCCNC1C2CC3CC(C2)CC1C3 (centres undefined) [SQ109],,,,,,,,,,,,,,35,,
CC[C@@H](CO)N1Cc2ccccc2C1=O,> 31.2,,,,,,,,,,,,,2,,
CC[C@@H](CO)NP(=O)(c1ccccc1)c1ccccc1,> 17.3,,,,,,,,,,,,,2,,
CC[C@H](CO)Nc1ccc2c3c(cccc13)C(=O)N([C@H](CC)CO)C2=O,14,< 1000,,inactive,inactive,inactive,inactive,,47,inactive,3.4,inactive,inactive,,inactive,diameter of the inhibition zone (DIZ) (Bacillus mycoides): inactive; diameter of the inhibition zone (DIZ) (Priestia megaterium): inactive
CC[C@H](CO)N1Cc2ccccc2C1,10.5,< 1000,,,,,,,122,,11.7,,,,,"zone of inhibition at 50000 µg/mL (Bacillus cereus): 25 mm; zone of inhibition at 50000 µg/mL (Bacillus subtilis): 11 mm; zone of inhibition at 50000 µg/mL (Bacillus mycoides): 23 mm; zone of inhibition at 50000 µg/mL (Saccharomyces cerevisiae): 16 mm; zone of inhibition at 50000 µg/mL (Escherichia coli; ATCC 8739, 24 h, read-out: DIZ): 25 mm; zone of inhibition at 50000 µg/mL (Staphylococcus aureus): 25 mm; zone of inhibition at 50000 µg/mL (Candida tropicalis): 21 mm; zone of inhibition at 50000 µg/mL (Bacillus): 20 mm; zone of inhibition at 50000 µg/mL (Penicillium chrysogenum; CECT 2802, 72 h, read-out: DIZ): 10 mm"
CC[C@H](CO)NC(=O)c1ccc(N(C)C)cc1,8.46,1500,inactive,inactive,inactive,inactive,inactive,inactive,173,inactive,20.5,inactive,inactive,,inactive,diameter of the inhibition zone (DIZ) (Bacillus mycoides): inactive; diameter of the inhibition zone (DIZ) (Priestia megaterium): inactive; diameter of the inhibition zone (DIZ) (Candida tropicalis): inactive
CC[C@H](CO)N1Cc2ccccc2C1=O,0.97,1000,inactive,inactive,inactive,inactive,inactive,inactive,89,inactive,91.8,inactive,inactive,5,inactive,diameter of the inhibition zone (DIZ) (Bacillus mycoides): inactive; diameter of the inhibition zone (DIZ) (Priestia megaterium): inactive; diameter of the inhibition zone (DIZ) (Candida tropicalis): inactive
CCNC(=O)N[C@@H](CC)CO,> 24.4,,,,,,,,,,,,,2,,
CCNC(=O)N[C@H](CC)CO,1.25,215000,inactive,inactive,inactive,inactive,inactive,inactive,114,inactive,91.2,inactive,inactive,5,inactive,diameter of the inhibition zone (DIZ) (Bacillus mycoides): inactive; diameter of the inhibition zone (DIZ) (Priestia megaterium): inactive; diameter of the inhibition zone (DIZ) (Candida tropicalis): inactive
CC[C@@H](CO)NC(=O)c1ccccc1O,> 23.9,,,,,,,,,,,,,2,,
CC[C@@H](CO)NC(=O)/C=C/c1ccccc1,> 22.8,,,,,,,,,,,,,2,,
CC[C@H](CO)NP(=O)(c1ccccc1)c1ccccc1,0.69,< 1000,,,,,,inactive,155,,224.6,,,5,,"zone of inhibition at 50000 µg/mL (Micrococcus luteus [3]; ATCC 9631, 24 h, read-out: DIZ): 15 mm; zone of inhibition at 50000 µg/mL (Bacillus cereus): 15 mm; zone of inhibition at 50000 µg/mL (Bacillus subtilis): 18 mm; zone of inhibition at 50000 µg/mL (Bacillus mycoides): 15 mm; zone of inhibition at 50000 µg/mL (Micrococcus luteus [4]): 18 mm; zone of inhibition at 50000 µg/mL (Saccharomyces cerevisiae): 16 mm; zone of inhibition at 50000 µg/mL (Acinetobacter johnsonii; ATCC 17909, 24 h, read-out: DIZ): 17 mm; zone of inhibition at 50000 µg/mL (Priestia megaterium): 16 mm; zone of inhibition at 50000 µg/mL (Staphylococcus aureus): 18 mm; zone of inhibition at 50000 µg/mL (Candida tropicalis): 22 mm; zone of inhibition at 50000 µg/mL (Bacillus): 15 mm"
CC[C@H](CO)/N=C1\C[C@H]2CC[C@]1(C)C2(C)C,> 22.4,,inactive,inactive,inactive,inactive,inactive,inactive,,inactive,,inactive,inactive,,inactive,zone of inhibition at 50000 µg/mL (Bacillus mycoides): 11 mm; zone of inhibition at 50000 µg/mL (Priestia megaterium): 10 mm; diameter of the inhibition zone (DIZ) (Candida tropicalis): inactive
CC[C@H](CO)NC(=O)/C=C/c1ccccc1,9.12,< 1000,inactive,,,,inactive,inactive,211,,23.1,inactive,,,inactive,zone of inhibition at 50000 µg/mL (Bacillus cereus): 12 mm; zone of inhibition at 50000 µg/mL (Bacillus mycoides): 12 mm; zone of inhibition at 50000 µg/mL (Micrococcus luteus [4]): 15 mm; zone of inhibition at 50000 µg/mL (Saccharomyces cerevisiae): 13 mm; zone of inhibition at 50000 µg/mL (Priestia megaterium): 12 mm; zone of inhibition at 50000 µg/mL (Staphylococcus aureus): 12 mm; zone of inhibition at 50000 µg/mL (Candida tropicalis): 11 mm
